SIRT5 block: inhibitors of human sirtuin-5 desuccinylase. Purified SirT5, succinyl-peptide AMC, trypsin-coupled fluorescence. inhibition, % at 15 µM. 1.1% of 330,000 active. AID 652115; in the data active means inhibition above about 15%
MLL AF4-AF9 inh: MLL-AF4/AF9 protein interaction inhibition. P42568. inhibition, % at 10 µM. 0.47% of 350,000 active. AlphaScreen, biotin-AF4 peptide binding to FLAG-AF9;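 active means every replicate reaching a set inhibition limit, whatever the replicate mean, cut at about 25% in these data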
Target sequence (P42568 whole entry, looked up): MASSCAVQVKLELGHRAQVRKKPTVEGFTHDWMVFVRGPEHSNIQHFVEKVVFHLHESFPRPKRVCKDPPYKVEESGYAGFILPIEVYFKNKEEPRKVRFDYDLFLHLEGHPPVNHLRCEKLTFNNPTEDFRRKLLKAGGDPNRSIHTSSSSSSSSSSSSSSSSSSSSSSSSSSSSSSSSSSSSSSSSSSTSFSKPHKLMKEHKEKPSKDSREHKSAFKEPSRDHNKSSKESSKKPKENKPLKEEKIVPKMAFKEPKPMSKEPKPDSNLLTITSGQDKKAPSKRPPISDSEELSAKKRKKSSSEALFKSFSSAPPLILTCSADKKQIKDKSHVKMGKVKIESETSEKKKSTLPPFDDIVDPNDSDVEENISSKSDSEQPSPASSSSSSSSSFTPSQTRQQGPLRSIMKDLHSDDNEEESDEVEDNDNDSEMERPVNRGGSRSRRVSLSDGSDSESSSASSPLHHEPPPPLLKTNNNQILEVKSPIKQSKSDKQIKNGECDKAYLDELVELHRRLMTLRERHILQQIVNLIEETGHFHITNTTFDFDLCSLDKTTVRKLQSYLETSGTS
ERp5 inh: inhibitors of human ERp5; Q15084; ERp5 insulin aggregation, absorbance 650 nm, 90 min; inhibition, % at 9.99 µM; 0.05% of 350,000 active;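 active means mean replicate inhibition above about 25%, with every replicate also reaching it, limit read from the data, passing the limit was not always enough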
FN deposit inh: fibronectin deposition inhibition | 0.086% of 350,000 active | inhibition, % at 12.6 µM | AH1F fibroblasts, Alexa488-fibronectin deposition fluorescence, overnight;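 active means mean inhibition across replicates of 30% or more, regardless of how many single replicates reach that level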
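Test system: AH1F fibroblast monolayer depositing Alexa488-labelled fibronectin into matrix. Input: 10000 cells per well. Technique: fluorescence, ex 485 nm, em 525 nm. Buffer or medium: DMEM plus 2% serum, read in PBS. Timing: 1 h cell adhesion before compound, then overnight fibronectin incubation. Compound: single dose, pinned. Read-out basis: inhibition from reduced deposited-fibronectin fluorescence.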
PDI inh: blocks human protein disulfide isomerase activity. 0.052% of 350,000 active. inhibition, % at 10 µM. P07237. PDI insulin aggregation turbidity, A650, 90 min;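 active means mean inhibition across replicates of 30% or more, whatever share of single replicates reach that level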
A number is an active result; – = inactive; ? = inconclusive; · = not tested or not shown; + = active, no number; ! = a repeat was not active. Most compounds without a hit are left out; they make up all but 1.3% or so of the library.

SMILES	SIRT5 block	MLL AF4-AF9 inh	ERp5 inh	FN deposit inh	PDI inh
O=C(CN1CCN(c2ncc(C(F)(F)F)cc2Cl)CC1)N1CCN(c2ncc(C(F)(F)F)cc2Cl)CC1	–	·	–	–	–
O=C(c1cccc(S(=O)(=O)N2CCOCC2)c1)N1CCN(S(=O)(=O)c2cccc([N+](=O)[O-])c2)CC1	–	–	–	–	–
Cc1ccc(C)c(NC(=S)NC2CC3CCCC(C2)N3CC(C)C)c1 (stereo unspecified)	·	·	·	·	–
COc1ccc(C)cc1NC(=O)Cc1c(C(=O)O)n(C)c2ccccc12	–	–	–	–	–
Cc1c([N+](=O)[O-])c([N+](=O)[O-])nn1CC(=O)NCc1cccnc1	–	–	–	–	–
CCc1ccc(Nc2n[n+](-c3ccccc3)c(-c3c(Cl)cccc3Cl)s2)cc1	·	·	–	–	–
CCC(=O)Nc1ccc2c(c1)C(=O)N(C)[C@H]1CC[C@@H](CC(=O)NCCCN(C)C)O[C@@H]1CO2	–	–	–	–	·
Cc1ccc(NC(=O)C2CCN(C(=O)c3ccco3)CC2)cc1C	79	–	–	–	–
COc1cc(N2C(=O)C=CC2=O)c(OC)cc1Cl	·	–	–	35	–
COc1ccc(NC(=O)COC(=O)c2ccc3ccccc3n2)c(OC)c1	–	–	–	–	–
CCOc1cc(N2CCOCC2)c(OCC)cc1NC(=O)C(C)Oc1ccccc1 (stereo unspecified)	–	29	–	·	–
C[C@@H]1CN([C@@H](C)CO)C(=O)c2cc(NC(=O)CCN3CCOCC3)ccc2O[C@H]1CN(C)Cc1ccc(C(F)(F)F)cc1	26	–	–	–	·
Cc1csc(CNc2ncnc3ccc(-c4cccc(Cl)c4)cc23)c1	34.3	–	–	–	–
CC(C)C[C@H](NS(=O)(=O)c1ccc(F)cc1F)C(=O)N1CCC[C@H]1C(=O)NCc1ccccc1	23	·	–	–	·
CC(=O)N1CCCCN2[C@H](CO)[C@@H](c3ccc(Br)cc3)[C@@H]2C1	–	–	–	·	·
C[C@H]1CCCCO[C@H](CN(C)Cc2ccccc2)[C@@H](C)CN([C@@H](C)CO)C(=O)c2cc(NS(=O)(=O)c3ccc(Cl)cc3)ccc2O1	–	–	–	–	·
CC(C)CC#Cc1ccc2c(c1)O[C@@H](CN(C)C(=O)CC1CC1)[C@@H](C)CN([C@H](C)CO)S2(=O)=O	25	–	–	–	·
Cc1noc(C)c1S(=O)(=O)Nc1ccc2c(c1)C(=O)N([C@@H](C)CO)C[C@@H](C)[C@@H](CN(C)Cc1ccc(Cl)c(Cl)c1)OCCCC[C@@H](C)O2	17.0	–	–	·	·
O=C(NCCCN1CCCC1=O)C1CCN(S(=O)(=O)c2ccccc2)CC1	–	?	–	–	–
CC(C)Cc1nnc(NC(=O)CSc2nc(N)cc(=O)[nH]2)s1	·	·	·	+	–
COc1ccc(NC(=O)Nc2ccc3c(c2)C(=O)N([C@@H](C)CO)C[C@H](C)[C@H](CN(C)S(=O)(=O)c2ccc(C)cc2)O3)cc1	–	–	–	·	·
COc1cccc(CN2CCN(S(=O)(=O)c3ccc(Br)cc3)CC2)c1	–	–	–	·	–
CCNc1nc(NCC)n2c(SCC(=O)N3CC4(C)CC3CC(C)(C)C4)nnc2n1 (stereo unspecified)	·	·	·	–	?
CCOC(=O)C1=C(C)NC(SCC(N)=O)=C(C#N)C1c1cccs1 (stereo unspecified)	·	·	·	·	–
C[C@@H]1CCCCO[C@H](CN(C)C)[C@@H](C)CN([C@H](C)CO)C(=O)c2cc(NS(C)(=O)=O)ccc2O1	–	–	–	–	·
SMILES	SIRT5 block	MLL AF4-AF9 inh	ERp5 inh	FN deposit inh	PDI inh
Cc1ccc(S(=O)(=O)NCC(=O)OCC(=O)NCc2ccc(F)cc2)cc1	34	–	–	–	–
CN(C)CC#Cc1ccc([C@@H]2[C@@H](CO)N3CCCCN(C(=O)CN(C)C)C[C@H]23)cc1	25	–	–	·	·
CCOC(=O)C1=C(CN2CCOCC2)NC(=O)NC1c1cccc([N+](=O)[O-])c1 (stereo unspecified)	16	–	–	–	–
S=C(c1ccc(-c2cccc(Cl)c2)o1)N1CCCCC1	–	–	–	–	–
CO[C@H]1CN(C)C(=O)c2ccc(NS(=O)(=O)CC(F)(F)F)cc2OC[C@H](C)N(C)C[C@@H]1C	24.8	–	–	–	·
CCOC(=O)C1=CN(Cc2cccc(Br)c2)S(=O)(=O)N(C)C1C (stereo unspecified)	42	–	–	·	–
O=C1NC2=C(CCc3ccccc32)C(c2ccc(Br)cc2)N1 (stereo unspecified)	·	·	·	–	–
CC(C)Cc1ccc(-c2cc3nc(NCCc4ccc(S(N)(=O)=O)cc4)ccn3n2)cc1	19.6	–	–	–	–
CC1CN(C(=O)/C(C#N)=C2\N=C(NC(=O)c3ccccc3Cl)c3ccccc32)CC(C)O1 (stereo unspecified)	21	–	–	–	·
CN(C)S(=O)(=O)c1cccc(NC(=O)c2cc3c(=O)n4ccccc4nc3s2)c1	16	–	–	–	–
CCn1c(=O)c(C(=O)CN2CCN(S(=O)(=O)c3ccccc3)CC2)c(N)n(Cc2ccccc2)c1=O	–	–	–	–	–
O=C(CSc1nn(-c2ccc(F)cc2)c(=S)s1)N1CCN(C(=O)c2ccco2)CC1	·	·	·	·	–
Cc1ccc(S(=O)(=O)N(Cc2cccnc2)Cc2cc3ccccc3[nH]c2=O)cc1	–	29.2	–	–	–
COc1ccc(Br)cc1/C=N/NC(=O)CNC(=O)C1COc2ccccc2O1 (stereo unspecified)	–	–	–	–	–
CC(C)(C)[S@@](=O)N1Cc2cc(C(=O)NCc3ccccc3F)nc(-c3cccc(-c4cncnc4)c3)c2[C@H]1CCO	–	–	–	31	·
COc1cnn(-c2cccc(C)c2)c(=O)c1Cl	–	–	–	–	–
CCOC(=O)C1=C(C)NC(SCc2cc(=O)[nH][nH]2)=C(C#N)C1c1cccs1 (stereo unspecified)	20	–	–	·	–
Cc1ccc(S(=O)(=O)Nc2c(O)c3ccccc3oc2=O)cc1	–	–	–	–	–
CCC(=O)Nc1ccc2c(c1)OC[C@@H](C)N(Cc1ccccc1F)C[C@@H](C)[C@@H](OC)CN(C)C2=O	29.8!	–	–	–	·
COc1ccc(C(CNC(=O)c2cccc(S(=O)(=O)N3CCCCC3)c2)N2CCCC2)cc1 (stereo unspecified)	24	–	–	–	–
C/C(=N\NC(=O)c1ccc(Br)cc1)c1cccc(NC(=O)c2cccnc2)c1	20	–	–	·	–
Cc1noc(C)c1NC(=O)Nc1ccc2c(c1)C(=O)N([C@H](C)CO)C[C@H](C)[C@@H](CN(C)Cc1ccc(C(F)(F)F)cc1)OCCCC[C@@H](C)O2	26	–	–	·	·
O=C1C(NS(=O)(=O)c2ccccc2)=C(N2CCN(c3ccc(F)cc3)CC2)C(=O)c2ccccc21	–	64	–	–	–
C[C@H](CO)N1C[C@H](C)[C@@H](CN(C)C(=O)Cc2ccccc2)OCc2ccccc2-c2c(n(C)c3ccccc23)C1=O	18	–	–	–	·
CN(C)CCCn1c(SCC(=O)Nc2nc(-c3cccc(Br)c3)cs2)nc2ccccc2c1=O	–	35	–	–	–
N#CC1=C(N)SC(N)=C(C#N)C1CCc1ccccc1	·	·	·	–	–
COC(=O)C(CCSC)NC(=O)CNS(=O)(=O)c1ccc(F)cc1 (stereo unspecified)	·	·	·	–	–
C=CCSc1nnc(NC(=O)COc2ccccc2)s1	–	–	–	34.0	–
